# According to ChEMBL document CHEMBL1125164, “Spiro hydantoin aldose reductase inhibitors derived from 8-aza-4-chromanones” (J Med Chem, 1990):
# Legend:
# [1] = target: Aldo-keto reductase family 1 member B1 (Homo sapiens, UniProt P15121); test: In vitro inhibitory activity against Aldose reductase isolated from human placenta
# How it was run: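 Human placental aldose reductase, partially purified (homogenized in 0.1 M K phosphate pH 7.0 with 5 mM 2-mercaptoethanol). Assay: 50 mM K phosphate pH 7.1, 0.4 M ammonium sulfate, 0.067 mM NADPH, 1.0 mM dl-glyceraldehyde, 25 °C. NADPH oxidation followed at 340 nm over 10 min.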
# Rattus norvegicus [2] = test: Tested in vivo for ability to inhibit sorbitol formation in the nerve of a streptozotocinizad rat model after oral administration at the dose of 1.0 mg/Kg; assay type: functional
# How it was run: (§1)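 Rats made diabetic with streptozotocin 85 mg/kg iv at 0 h. Compound given by oral gavage at 4, 7 and 24 h. Sciatic nerve sorbitol measured at 27 h. Reported as mean ± SEM percent inhibition of sorbitol accumulation versus untreated diabetic controls. Student's t test on absolute sorbitol levels.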
# Rattus norvegicus [3] = test: Tested in vivo for ability to inhibit sorbitol formation in the lens of a streptozotocinizad rat model after oral administration at the dose of 1.0 mg/Kg; assay type: functional; conditions: Lens of camera-type eye
# How it was run: (§2)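 Rats made diabetic with streptozotocin 85 mg/kg iv at 0 h. Compound given by oral gavage at 4, 7 and 24 h. Lens sorbitol measured at 27 h. Reported as mean ± SEM percent inhibition of sorbitol accumulation versus untreated diabetic controls. Student's t test on absolute sorbitol levels.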
# Rattus norvegicus [4] = test: Tested in vivo for ability to inhibit sorbitol formation in the lens of a streptozotocinized rat model after oral administration at the dose of 1.0 mg/Kg; assay type: functional; conditions: Lens of camera-type eye; how it was run: as §2
# Rattus norvegicus [5] = test: Tested in vivo for ability to inhibit sorbitol formation in the nerve of a streptozotocinized rat model after oral administration at the dose of 1.0 mg/Kg; assay type: functional; how it was run: as §1
# Rattus norvegicus [6] = test: Tested in vivo for ability to inhibit sorbitol formation in the nerve of a streptozotocinized rat model after oral administration at the dose of 0.25 mg/Kg; assay type: functional; how it was run: as §1
# Rattus norvegicus [7] = test: Tested in vivo for ability to inhibit sorbitol formation in the lens of a streptozotocinized rat model after oral administration at the dose of 0.25 mg/Kg; assay type: functional; conditions: Lens of camera-type eye; how it was run: as §2
# Rattus norvegicus [8] = test: Tested in vivo for ability to inhibit sorbitol formation in the lens of a streptozotocinized rat model after oral administration at the dose of 5.0 mg/Kg; assay type: functional; conditions: Lens of camera-type eye; how it was run: as §2
# Rattus norvegicus [9] = test: Tested in vivo for ability to inhibit sorbitol formation in the nerve of a streptozotocinized rat model after oral administration at the dose of 5.0 mg/Kg; assay type: functional; how it was run: as §1
# Rattus norvegicus [10] = test: Tested in vivo for ability to inhibit sorbitol formation in the lens of a streptozotocinized rat model after oral administration at the dose of 1.0 mg/kg; assay type: functional; conditions: Lens of camera-type eye; how it was run: as §2
# Rattus norvegicus [11] = test: Tested in vivo for ability to inhibit sorbitol formation in the nerve of a streptozotocinized rat model after oral administration at the dose of 0.1 mg/Kg; assay type: functional; how it was run: as §1
# Rattus norvegicus [12] = test: Tested in vivo for ability to inhibit sorbitol formation in the nerve of a streptozotocinized rat model after oral administration at the dose of 0.5 mg/Kg; assay type: functional; how it was run: as §1
# Rattus norvegicus [13] = test: Tested in vivo for ability to inhibit sorbitol formation in the lens of a streptozotocinized rat model after oral administration at the dose of 0.1 mg/Kg; assay type: functional; conditions: Lens of camera-type eye; how it was run: as §2
# Rattus norvegicus [14] = test: Tested in vivo for ability to inhibit sorbitol formation in the lens of a streptozotocinized rat model after oral administration at the dose of 0.5 mg/Kg; assay type: functional; conditions: Lens of camera-type eye; how it was run: as §2
# Rattus norvegicus [15] = test: Tested in vivo for ability to inhibit sorbitol formation in the lens of a streptozotocinized rat model after oral administration at the dose of 1.5 mg/Kg; assay type: functional; conditions: Lens of camera-type eye; how it was run: as §2
# Rattus norvegicus [16] = test: Tested in vivo for ability to inhibit sorbitol formation in the nerve of a streptozotocinized rat model after oral administration at the dose of 0.15 mg/Kg; assay type: functional; how it was run: as §1
# Rattus norvegicus [17] = test: Tested in vivo for ability to inhibit sorbitol formation in the nerve of a streptozotocinized rat model after oral administration at the dose of 0.75 mg/kg; assay type: functional; how it was run: as §1
# Rattus norvegicus [18] = test: Tested in vivo for ability to inhibit sorbitol formation in the lens of a streptozotocinized rat model after oral administration at the dose of 0.15 mg/Kg; assay type: functional; conditions: Lens of camera-type eye; how it was run: as §2
# Rattus norvegicus [19] = test: Tested in vivo for ability to inhibit sorbitol formation in the lens of a streptozotocinized rat model after oral administration at the dose of 0.75 mg/Kg; assay type: functional; conditions: Lens of camera-type eye; how it was run: as §2
# Rattus norvegicus [20] = test: Tested in vivo for ability to inhibit sorbitol formation in the nerve of a streptozotocinized rat model after oral administration at the dose of 1.5 mg/Kg; assay type: functional; how it was run: as §1
Structure (SMILES),IC50 [1],inhibition in vivo at 1 mg/kg (Rattus norvegicus [4]),inhibition in vivo at 1 mg/kg (Rattus norvegicus [5]),further results
O=C1NC(=O)[C@@]2(CCOc3ncc(Cl)cc32)N1 (racemic),6450 nM,46.1%,37%,
O=C1NC(=O)[C@@]2(CCOc3ccc(F)cc32)N1 [SORBINIL],,,,inhibition in vivo at 1.5 mg/kg (Rattus norvegicus [15]): 73.4%; inhibition in vivo at 0.15 mg/kg (Rattus norvegicus [16]): 29%; inhibition in vivo at 0.75 mg/kg (Rattus norvegicus [17]): 72.7%; inhibition in vivo at 0.15 mg/kg (Rattus norvegicus [18]): 12.3%; inhibition in vivo at 0.75 mg/kg (Rattus norvegicus [19]): 44.2%; inhibition in vivo at 1.5 mg/kg (Rattus norvegicus [20]): 90.9%
C[C@@H]1C[C@]2(NC(=O)NC2=O)c2cccnc2O1 (racemic),7220 nM,33.9%,18.2%,
C[C@@H]1C[C@]2(NC(=O)NC2=O)c2cc(F)cnc2O1 (racemic),1130 nM,,,
C[C@H]1C[C@@]2(NC(=O)NC2=O)c2cc(Cl)cnc2O1,3090 nM,-10.6%,-9.5%,

# The next lines start with results.
IC50 [1],Structure (SMILES),inhibition in vivo at 1 mg/kg (Rattus norvegicus [4]),inhibition in vivo at 1 mg/kg (Rattus norvegicus [5]),further results
130 nM,C[C@@H]1C[C@]2(NC(=O)NC2=O)c2cc(Cl)c[n+]([O-])c2O1 (racemic),,,inhibition in vivo at 1 mg/kg (Rattus norvegicus [2]): 37.6%; inhibition in vivo at 1 mg/kg (Rattus norvegicus [3]): 19.9%
500 nM,C[C@@H]1C[C@]2(NC(=O)NC2=O)c2cc(Br)cnc2O1 (racemic),67.4%,72.7%,
890 nM,C[C@H]1C[C@]2(NC(=O)NC2=O)c2cc(Cl)cnc2O1 (racemic),,,inhibition in vivo at 0.25 mg/kg (Rattus norvegicus [6]): 12.8%; inhibition in vivo at 0.25 mg/kg (Rattus norvegicus [7]): 31.8%
950 nM,C[C@@H]1C[C@]2(NC(=O)NC2=O)c2cc(Cl)c[n+]([O-])c2O1,,,
25 nM,C[C@@H]1C[C@]2(NC(=O)NC2=O)c2cc(Cl)cnc2O1 (racemic; 14),,,inhibition in vivo at 5 mg/kg (Rattus norvegicus [8]): 89%; inhibition in vivo at 0.25 mg/kg (Rattus norvegicus [6]): 38%; inhibition in vivo at 0.25 mg/kg (Rattus norvegicus [7]): 13%; inhibition in vivo at 5 mg/kg (Rattus norvegicus [9]): 98%
7.5 nM,C[C@@H]1C[C@]2(NC(=O)NC2=O)c2cc(Cl)cnc2O1 (racemic; 16),,87.5%,inhibition in vivo at 1 mg/kg (Rattus norvegicus [10]): 88.2%; inhibition in vivo at 0.1 mg/kg (Rattus norvegicus [11]): 8.7%; inhibition in vivo at 0.5 mg/kg (Rattus norvegicus [12]): 55.8%; inhibition in vivo at 0.1 mg/kg (Rattus norvegicus [13]): 13.8%; inhibition in vivo at 0.5 mg/kg (Rattus norvegicus [14]): 55.5%
